Each structure is given as a SMILES string.

Series [1] is described as follows: Cytotoxicity against african green monkey Vero cells after 72 hrs by MTT assay. The following applies: chlorocebus sabaeus. In kind it is cell-based. In a few lines:
(§1)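 Vero or transformed THP-1 cells incubated with compound (0.3–300 μM) 72 h at 37 °C, 5% CO2; untreated controls. MTT read-out, formazan OD at 580 nm; % cytotoxicity = 100 × (OD control − OD treated)/OD control. CC50/CC90 by sigmoidal regression; triplicates, repeated twice. DMSO stocks 100× concentrated, diluted in medium.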
For orientation: Tetrazolium dyes change colour on reduction, which living cells bring about.

For series [2], the system named is Trypanosoma cruzi. Briefly: Antitrypanosomal activity against Trypanosoma cruzi 320I01 epimastigotes after 72 hrs by haemocytometry. In kind it is functional, organism-based. The following applies: 320I01, 72 h. In a few lines: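 Late-phase T. cruzi epimastigotes cultured in LIT medium with hiFCS at 28 °C; threefold serial dilutions (0.3–100 μM) for 72 h at 28 °C, untreated controls. Parasites counted in a haemocytometer; IC50/IC90 by sigmoidal regression; each concentration in triplicate, two experiments.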

Series [3] is described as follows: Selectivity index, CC50 for african green monkey Vero cells to IC50 for Trypanosoma cruzi 320I01 epimastigote. In kind it is functional. In outline: (§2)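 Selectivity index computed as CC50 in Vero cells divided by IC50 against the T. cruzi stage named in the line.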
The subject of series [4] is Trypanosoma cruzi. As to the kind of experiment: Antitrypanosomal activity against Trypanosoma cruzi 320I01 amastigotes infected in african green monkey Vero cells after 5 days by Giemsa staining. In kind it is functional, organism-based. The following applies: 320I01, Vero, 120 h. In a few lines: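 Vero cells (RPMI, 5% hiSBF, 37 °C, 5% CO2) infected 24 h with tissue-derived T. cruzi trypomastigotes at parasite:cell 10:1. Compound dilutions (top 100 μM) applied 5 days at 37 °C, 5% CO2, medium changed once at day 3. Infected cells scored per 300 cells on methanol-fixed Giemsa preparations; IC50/IC90 by sigmoidal regression; triplicates, two experiments.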

Series [5] can be described thus: Selectivity index, CC50 for african green monkey Vero cells to IC50 for Trypanosoma cruzi 320I01 amastigotes. In kind it is functional. In a few lines: as §2
Series [6] deals with Leishmania chagasi. As to the kind of experiment: Antileishmanial activity against Leishmania chagasi MHOM/BR/74/PP75 promastigotes after 72 hrs by haemocytometry. In kind it is functional, organism-based. The following applies: MHOM/BR/74/PP75, 72 h. In outline: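 Late-phase L. chagasi promastigotes, grown at 28 °C in RPMI 1640 with hemin, HEPES and 10% hiSBF, exposed to threefold serial dilutions (0.3–100 μM) for 72 h at 28 °C; untreated controls. Growth inhibition from haemocytometer counts; IC50/IC90 by sigmoidal regression; triplicates, repeated twice.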

Series [7] can be described thus: Cytotoxicity against human THP1 cells after 72 hrs by MTT assay. The following applies: THP-1 cells. Format: cell-based. In a few lines: as §1
The nature of series [8]: Selectivity index, CC50 for human THP1 cells to IC50 for Leishmania chagasi MHOM/BR/74/PP75 promastigotes. Format: functional, THP-1. In a few lines: (§3)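 Selectivity index computed as CC50 in THP-1 cells divided by IC50 against the L. chagasi stage named in the line.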
The subject of series [9] is Leishmania chagasi. Briefly: Antileishmanial activity against Leishmania chagasi MHOM/BR/74/PP75 amastigotes infected in human THP1 cells after 5 days by Giemsa staining. In kind it is functional, organism-based. The note with it: MHOM/BR/74/PP75, THP-1, 120 h. In outline: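 THP-1 cells (RPMI, 5% hiSBF, 37 °C, 5% CO2) transformed, then infected 24 h with late-phase L. chagasi promastigotes at parasite:cell 10:1. Treated with compound dilutions (top 100 μM) 5 days at 37 °C, 5% CO2, medium changed once after 3 days. Infected cells counted per 300 cells on methanol-fixed Giemsa slides; IC50/IC90 by sigmoidal regression; triplicates, repeated twice.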

Series [10] in a line: Selectivity index, CC50 for human THP1 cells to IC50 for Leishmania chagasi MHOM/BR/74/PP75 amastigotes. Format: functional, THP-1. In outline:
as §3

As a reminder, the CC50 is the concentration giving 50% cytotoxicity. What is called IC50 is the concentration that inhibits the measured activity by half. Usually IC90 stands for the concentration at which the effect reaches the 90% level. Take `O[C@@H]1Cc2cc(Cl)ccc2N[C@H](c2c(F)cccc2Cl)C1` (relative stereo): the CC50 at 72 h worked out at 92 µM in [1] and 110 µM in series [7]. Moreover, the results for the CC90 at 72 h in series [1] and in series [7] were 182 µM and 214 µM, respectively. The IC50 in the series with Trypanosoma cruzi [2] is 14.5 µM; in the series with Trypanosoma cruzi [4], over 34.1 µM; with Leishmania chagasi [6] it was 39.8 µM; with Leishmania chagasi [9], 73.2 µM. The concentration for an effect of 90% (IC90) with Trypanosoma cruzi [2] is 34.8 µM; in the series on Trypanosoma cruzi [4], over 34.1 µM; with Leishmania chagasi [6], 78.5 µM; in the series with Leishmania chagasi [9], over 100 µM. The “Selectivity Index” value is recorded as 6.36 in [3], over 2 in series [5], 2.76 in series [8] and over 1 in series [10].

As for `O[C@@H]1Cc2ccccc2N[C@H](c2c(Cl)cccc2Cl)C1` (relative stereo), the CC50 at 72 h in [1] and in series [7] was over 300 µM in each case. Further, the CC90 at 72 h in [1] and in [7] was over 300 µM throughout. Also, the IC50 was 48.9 µM in the series with Trypanosoma cruzi [2], 69.9 µM in the series on Trypanosoma cruzi [4], over 100 µM in the series on Leishmania chagasi [6] and over 100 µM in the series with Leishmania chagasi [9]. In addition, the IC90 in the series with Trypanosoma cruzi [2], in the series with Trypanosoma cruzi [4], with Leishmania chagasi [6] and with Leishmania chagasi [9] was over 100 µM each time. The “Selectivity Index” value was over 6 in series [3], over 4 in series [5], over 3 in series [8] and over 3 in [10].

`O[C@@H]1Cc2ccccc2N[C@H](c2c(F)cccc2Cl)C1` (relative stereo): the CC50 at 72 h in [1] and in series [7] was over 300 µM in each case. For the same compound, the CC90 at 72 h in series [1] and in series [7] was over 300 µM each time. The IC50 in the series with Trypanosoma cruzi [2], in the series on Trypanosoma cruzi [4], in the series on Leishmania chagasi [6] and in the series with Leishmania chagasi [9] was over 100 µM throughout. For the same compound, the IC90 in the series with Trypanosoma cruzi [2], with Trypanosoma cruzi [4], in the series with Leishmania chagasi [6] and in the series with Leishmania chagasi [9] was over 100 µM throughout. Moreover, the “Selectivity Index” value in series [3], in series [5], in series [8] and in series [10] was over 3 throughout.

On to `O[C@@H]1Cc2cc(Cl)ccc2N[C@H](c2c(Cl)cccc2Cl)C1` (relative stereo), for which the CC50 at 72 h in series [1] turned out to be 49.9 µM; in series [7], 59.6 µM. The CC90 at 72 h in [1] is 176 µM; in series [7], over 293 µM. Besides, the IC50 is 14.8 µM in the series with Trypanosoma cruzi [2], over 32.5 µM in the series with Trypanosoma cruzi [4], 14.7 µM in the series with Leishmania chagasi [6] and over 32.5 µM in the series on Leishmania chagasi [9]. For the same compound, the 90% effect concentration (IC90) in the series with Trypanosoma cruzi [2] is 53 µM; in the series with Trypanosoma cruzi [4] it was over 32.5 µM; in the series on Leishmania chagasi [6], 30.3 µM; in the series on Leishmania chagasi [9], over 32.5 µM. Further, the “Selectivity Index” value in [3] is 3.36; in series [5], over 1; in series [8] it was 4.06; in series [10], over 1.

For `C[C@@H]1[C@H](O)[C@@H](C)/C=C/C=C/C=C/C=C/C=C/C=C/C=C/[C@H](O[C@@H]2O[C@H](C)[C@@H](O)[C@H](N)[C@@H]2O)C[C@@H]2O[C@](O)(C[C@@H](O)C[C@@H](O)[C@H](O)CC[C@@H](O)C[C@@H](O)CC(=O)O[C@H]1C)C[C@H](O)[C@H]2C(=O)O` [AMPHOTERICIN B], the IC50 in the series on Leishmania chagasi [6] stood at 0.02 µM; in the series with Leishmania chagasi [9], 0.08 µM. Besides, the IC90 stood at 0.02 µM in the series on Leishmania chagasi [6] and 0.14 µM in the series on Leishmania chagasi [9]. The compound further showed a CC50 at 72 h in [7] of 8.79 µM. Besides, the CC90 at 72 h in series [7] was found to be 34.9 µM. Also, the “Selectivity Index” value is on record as 439.5 in series [8] and 109.87 in series [10].

On to `CC1CS(=O)(=O)CCN1/N=C/c1ccc([N+](=O)[O-])o1` (stereo not given) [NIFURTIMOX], for which, in [1], the CC50 at 72 h was found to be 61.4 µM and the CC90 at 72 h was over 300 µM. Besides, in the series on Trypanosoma cruzi [2], the IC50 came to 2.33 µM and the IC90 is 23.4 µM. For the same compound, in series [3], the “Selectivity Index” value came out at 26.36. Also, in the series with Trypanosoma cruzi [4], the midpoint of inhibition, the IC50, lay at 2.3 µM and the IC90 is 9.06 µM. In addition, the “Selectivity Index” value in series [5] is recorded as 26.7.

For the origin of these results see ChEMBL document CHEMBL1177650, “Synthesis, structural elucidation and in vitro antiparasitic activity against Trypanosoma cruzi and Leishmania chagasi parasites of novel tetrahydro-1-benzazepine derivatives” (Bioorg Med Chem, 2010).
